Active and inactive are the calls of the source. No cut-off for these calls is given here.
Tests used:
[1] = system: PC-12; test: Induction of NGF-mediated neutrite outgrowth of rat PC12 cells after 96 hrs by phase contrast microscopic analysis; assay type: functional, cell-based; conditions: for EC50: PC-12, 96 h
Procedure, shortened: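 PC12 cells grown at 37 °C in DMEM with 5% heat-inactivated FBS and 5% horse serum, dissociated with 1 mM EGTA in PBS, seeded on poly-L-lysine (3 × 10^4 cells/well). After 24 h, switched to 1% FBS/1% HS medium with NGF 20 ng/mL plus test concentrations. Scored as % neurite-bearing cells; EC50 by regression; triplicate.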

[2] = system: PC-12; test: Induction of neutrite outgrowth of rat PC12 cells after 96 hrs in absence of NGF by phase contrast microscopic analysis; assay type: functional, cell-based
Procedure, shortened: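 Poly-L-lysine-seeded PC12 cells (3 × 10^4 cells/well) in 1% FBS/1% horse serum test medium with graded compound concentrations for 96 h. Neurites at least one cell-body diameter counted as neurite-bearing under phase contrast. At least 100 cells per field, three fields per well, six wells per sample. Result expressed as percentage of total cells.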

| SMILES | Activity [1] | Activity [2] | EC50 [1] |
| --- | --- | --- | --- |
| CC(C)=CCC(=O)[C@](C)(O)[C@H]1CC[C@@]2(C)[C@@H]3CC=C4[C@@H](C[C@H](O)C(=O)C4(C)C)[C@]3(C)C(=O)C[C@]12C | inactive | inactive | – |
| CC(C)=CCC[C@](C)(O)[C@H]1CC[C@@]2(C)[C@@H]3CC=C4[C@@H](C[C@H](O)C(=O)C4(C)C)[C@]3(C)C(=O)C[C@]12C | – | – | 10 µM |
| C=CC(=C)CC[C@]1(C)[C@H](C)C[C@H](OC)[C@@]23C(=C[C@@H](O)C[C@@H]12)[C@@H](OC)O[C@H]3OC | – | – | 5.4 µM |
| C=C(C)[C@@H](C)C[C@@H](O)[C@@H](C)[C@H]1CC[C@@]2(C)[C@@H]3CCC4=C(C[C@]35O[C@@H]5C[C@]12C)C(=O)C[C@H](O)C4(C)C | – | – | > 50 µM |
| CC(C)=CCC[C@](C)(O)[C@H]1CC[C@@]2(C)[C@@H]3CC=C4[C@@H](CCC(=O)C4(C)C)[C@]3(C)C(=O)C[C@]12C | – | – | > 50 µM |
| CC(C)(O)/C=C/C(=O)[C@](C)(O)[C@H]1CC[C@@]2(C)[C@@H]3CC=C4[C@@H](C[C@H](O)C(=O)C4(C)C)[C@]3(C)C(=O)C[C@]12C | – | – | > 50 µM |
| C=CC(=C)CC[C@]1(C)[C@H](C)C[C@H](OC)[C@@]23C(=C[C@@H](O)C[C@@H]12)[C@@H](OC)O[C@H]3OC(C)=O | – | – | 8.3 µM |
| C=CC(=C)CC[C@]1(C)[C@H](C)C[C@H](OC)[C@@]23C(=C[C@H](O)C[C@@H]12)[C@@H](OC)O[C@@H]3OC(C)=O | – | – | 2.9 µM |
| C=CC(=C)CC[C@]1(C)[C@H](C)C[C@H](OC)[C@@]23C(=C[C@@H](OC(C)=O)C[C@@H]12)[C@@H](OC(=O)CCC)O[C@@H]3OC(C)=O | – | – | 5.2 µM |
| CC(=O)[C@H]1CC[C@@]2(C)[C@@H]3CC=C4[C@@H](C[C@H](O)C(=O)C4(C)C)[C@]3(C)C(=O)C[C@]12C | – | – | > 50 µM |
